This note sets out measurements from ChEMBL document CHEMBL4428038, “Overcoming chloroquine resistance in malaria: Design, synthesis and structure-activity relationships of novel chemoreversal agents” (Eur J Med Chem, 2016).

Experiment [1] concerns Plasmodium falciparum. In words: Intrinsic antimalarial activity against chloroquine-sensitive Plasmodium falciparum HB3 isolate MRA-155 assessed as reduction in parasite viability at 500 nM. Type of experiment: functional, organism-based.
In experiment [2] the test system is Plasmodium falciparum. In words: Intrinsic antimalarial activity against chloroquine-resistant Plasmodium falciparum Dd2 isolate MRA-156 harboring CRT K76T mutant assessed as reduction in parasite viability at 500 nM. Type of experiment: functional, organism-based.
Experiment [3] deals with Plasmodium falciparum. Kind of experiment: Intrinsic antimalarial activity against chloroquine/artemisinin-resistant Plasmodium falciparum ARS272 harboring CRT K76T mutant assessed as reduction in parasite viability at 500 nM. Type of experiment: functional, organism-based.
The test system of experiment [4] is Plasmodium falciparum. Kind of experiment: Intrinsic antimalarial activity against chloroquine/artemisinin-resistant Plasmodium falciparum NHP4773 harboring CRT K76T mutant assessed as reduction in parasite viability at 500 nM. It counts as functional, organism-based.
Experiment [5] relates to Plasmodium falciparum. Kind of experiment: Intrinsic antimalarial activity against chloroquine-sensitive Plasmodium falciparum 3D7 isolate MRA-102 assessed as reduction in parasite viability at 500 nM. It counts as functional, organism-based.
The test system of another experiment is Plasmodium falciparum K1. In words: Inhibition of CRT CVIET haplotype mutant in Plasmodium falciparum K1 isolate MRA-159 infected in erythrocytes assessed as chloroquine-coumarin probe accumulation at 10 uM after 10 hrs by Hoechst 33342 staining based flow cytometry (reference value: 35.57 +/- 3.84%). It counts as cell-based. Also on record: scale not given: the % may be the effect or the level left. The essentials:
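Infected erythrocyte cultures at 2.5% hematocrit and 7–12% parasitemia, synchronized to late-ring/early-trophozoite stage, were incubated with chloroquine-coumarin probe plus test agent for 10 h at 37 C. Cells were then washed, resuspended in PBS and read by flow cytometry (405 nm excitation, 450/50 filter). Hoechst-stained duplicate wells set parasitemia. Uptake = % infected erythrocytes fluorescent. Controls: PBS (negative), desipramine and parent compound (positive). ≥3 independent experiments; mean ± SEM.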
A general note: Flow cytometry measures light scatter and fluorescence of single cells or particles in a stream.

Experiment [6] concerns Plasmodium falciparum. In words: Intrinsic antimalarial activity against chloroquine/artemisinin-resistant Plasmodium falciparum ARS233 harboring CRT K76T mutant assessed as reduction in parasite viability at 500 nM. It counts as functional, organism-based.
The test system of experiment [7] is Plasmodium falciparum. Kind of experiment: Intrinsic antimalarial activity against chloroquine-resistant Plasmodium falciparum K1 isolate MRA-159 harboring CRT CVIET haplotype mutant assessed as reduction in parasite viability at 500 nM. Type of experiment: functional, organism-based.
Experiment [8] has as its system Plasmodium falciparum. Kind of experiment: Intrinsic antimalarial activity against intermediate chloroquine-resistant Plasmodium falciparum 7G8 isolate MRA-154 harboring CRT SVMNT haplotype mutant assessed as reduction in parasite viability at 500 nM. It counts as functional, organism-based.
In experiment [9] the test system is Plasmodium falciparum. Kind of experiment: Intrinsic antimalarial activity against chloroquine-resistant Plasmodium falciparum NHP4559 harboring CRT K76T mutant assessed as reduction in parasite viability at 500 nM. It counts as functional, organism-based.

Active and inactive are the calls of the source. No cut-off for these calls is given here.

With `OC1(c2ccc(Cl)cc2)CCNCC1`, the result in the experiment with Plasmodium falciparum [1], with Plasmodium falciparum [2], in the experiment with Plasmodium falciparum [3], in the experiment with Plasmodium falciparum [4], with Plasmodium falciparum [5] and in the experiment with Plasmodium falciparum [6] was inactive. The outcome in the experiment on Plasmodium falciparum [7], in the experiment with Plasmodium falciparum [8] and with Plasmodium falciparum [9] was inactive. The Activity in the experiment on Plasmodium falciparum K1 was 27.5%.
Consider `NCC(CCN1CCN(c2ccc(F)cc2)CC1)(c1ccccc1)c1ccccc1`, for which the outcome in the experiment with Plasmodium falciparum [1], in the experiment with Plasmodium falciparum [2], in the experiment with Plasmodium falciparum [3], in the experiment on Plasmodium falciparum [4], in the experiment on Plasmodium falciparum [5] and in the experiment on Plasmodium falciparum [6] was inactive. Further, the result with Plasmodium falciparum [7], in the experiment on Plasmodium falciparum [8] and with Plasmodium falciparum [9] was inactive. Moreover, in the experiment with Plasmodium falciparum K1, the Activity was found to be 60.5%.
Regarding `NCC(CCN1CCC(N)CC1)(c1ccccc1)c1ccccc1`, the result with Plasmodium falciparum [1], with Plasmodium falciparum [2], in the experiment with Plasmodium falciparum [3], in the experiment with Plasmodium falciparum [4], in the experiment on Plasmodium falciparum [5] and with Plasmodium falciparum [6] was inactive. Further, the result with Plasmodium falciparum [7], with Plasmodium falciparum [8] and in the experiment on Plasmodium falciparum [9] was inactive. Also, the Activity in the experiment with Plasmodium falciparum K1 was 58.9%.
With `N#CC(CCN1CCC(N)CC1)(c1ccccc1)c1ccccc1`, the result in the experiment on Plasmodium falciparum [1], with Plasmodium falciparum [2], in the experiment on Plasmodium falciparum [3], in the experiment with Plasmodium falciparum [4], in the experiment on Plasmodium falciparum [5] and in the experiment on Plasmodium falciparum [6] was inactive. The outcome in the experiment on Plasmodium falciparum [7], in the experiment on Plasmodium falciparum [8] and with Plasmodium falciparum [9] was inactive. The Activity with Plasmodium falciparum K1 amounted to 58%.
With `CC(C)(C)OC(=O)N1CCN(C2Cc3ccccc3Sc3ccc(Cl)cc32)CC1` (stereo unspecified), the result with Plasmodium falciparum [1], in the experiment on Plasmodium falciparum [2], in the experiment with Plasmodium falciparum [3], with Plasmodium falciparum [4], in the experiment with Plasmodium falciparum [5] and with Plasmodium falciparum [6] was inactive. Besides, the result in the experiment on Plasmodium falciparum [7], in the experiment on Plasmodium falciparum [8] and with Plasmodium falciparum [9] was inactive. Besides, the Activity with Plasmodium falciparum K1 came out at 43.4%.
`N#CC(CCN1CCN(c2ccc(F)cc2)CC1)(c1ccccc1)c1ccccc1`: the outcome in the experiment on Plasmodium falciparum [1], in the experiment on Plasmodium falciparum [2], in the experiment with Plasmodium falciparum [3], in the experiment with Plasmodium falciparum [4], with Plasmodium falciparum [5] and with Plasmodium falciparum [6] was inactive. In addition, the outcome with Plasmodium falciparum [7], in the experiment with Plasmodium falciparum [8] and in the experiment with Plasmodium falciparum [9] was inactive. In the experiment with Plasmodium falciparum K1, the Activity is 49%.
With `O=C1C2CCN(CC2)C1C(c1ccccc1)c1ccccc1` (stereo unspecified), the result with Plasmodium falciparum [1], in the experiment on Plasmodium falciparum [2], in the experiment with Plasmodium falciparum [3], with Plasmodium falciparum [4], with Plasmodium falciparum [5] and in the experiment with Plasmodium falciparum [6] was inactive. Further, the outcome in the experiment with Plasmodium falciparum [7], in the experiment with Plasmodium falciparum [8] and with Plasmodium falciparum [9] was inactive. Besides, the Activity in the experiment on Plasmodium falciparum K1 was 49%.
Turning to `NCC(CCN1CCCCC1)(c1ccccc1)c1ccccc1`, the result in the experiment on Plasmodium falciparum [1], in the experiment on Plasmodium falciparum [2], in the experiment with Plasmodium falciparum [3], in the experiment with Plasmodium falciparum [4], in the experiment with Plasmodium falciparum [5] and with Plasmodium falciparum [6] was inactive. Moreover, the outcome in the experiment on Plasmodium falciparum [7], in the experiment with Plasmodium falciparum [8] and with Plasmodium falciparum [9] was inactive. In addition, the Activity in the experiment with Plasmodium falciparum K1 turned out to be 61%.
Take `O=C1C2CCN(CC2)C1Cc1ccccc1` (stereo unspecified): the outcome in the experiment with Plasmodium falciparum [1], with Plasmodium falciparum [2], in the experiment with Plasmodium falciparum [3], in the experiment on Plasmodium falciparum [4], in the experiment on Plasmodium falciparum [5] and in the experiment with Plasmodium falciparum [6] was inactive. For the same molecule, the outcome in the experiment on Plasmodium falciparum [7], in the experiment on Plasmodium falciparum [8] and in the experiment with Plasmodium falciparum [9] was inactive. Besides, the Activity in the experiment with Plasmodium falciparum K1 came out at 34.7%.
Turning to `CNCCCN1c2ccccc2CCc2ccccc21`, the Activity in the experiment with Plasmodium falciparum K1 is 78.8%.
Regarding `O=C1Cc2ccccc2Sc2ccc(Cl)cc21`, the outcome in the experiment with Plasmodium falciparum [1], in the experiment with Plasmodium falciparum [2], in the experiment with Plasmodium falciparum [3], in the experiment on Plasmodium falciparum [4], in the experiment on Plasmodium falciparum [5] and in the experiment on Plasmodium falciparum [6] was inactive. Besides, the result in the experiment on Plasmodium falciparum [7], in the experiment with Plasmodium falciparum [8] and in the experiment on Plasmodium falciparum [9] was inactive. Also, the Activity in the experiment with Plasmodium falciparum K1 stood at 49.1%.
In the case of `CC(C)(C)OC(=O)N1CCCC(NCc2ccccc2I)C1` (stereo unspecified), the outcome in the experiment with Plasmodium falciparum [1], with Plasmodium falciparum [2], with Plasmodium falciparum [3], in the experiment on Plasmodium falciparum [4], in the experiment with Plasmodium falciparum [5] and in the experiment with Plasmodium falciparum [6] was inactive. Moreover, the result in the experiment with Plasmodium falciparum [7], in the experiment with Plasmodium falciparum [8] and in the experiment on Plasmodium falciparum [9] was inactive. Further, the Activity with Plasmodium falciparum K1 is 40.5%.
As for `CC(C)(C)OC(=O)NC1CCN(CCC(C#N)(c2ccccc2)c2ccccc2)CC1`, the result in the experiment on Plasmodium falciparum [1], in the experiment on Plasmodium falciparum [2], in the experiment with Plasmodium falciparum [3], in the experiment on Plasmodium falciparum [4], with Plasmodium falciparum [5] and in the experiment on Plasmodium falciparum [6] was inactive. In addition, the result in the experiment with Plasmodium falciparum [7], with Plasmodium falciparum [8] and with Plasmodium falciparum [9] was inactive. The Activity with Plasmodium falciparum K1 amounted to 38.8%.
For the molecule `CSc1ccc2c(c1)C(=O)Cc1ccccc1S2`, the result in the experiment on Plasmodium falciparum [1], in the experiment on Plasmodium falciparum [2], with Plasmodium falciparum [3], in the experiment with Plasmodium falciparum [4], with Plasmodium falciparum [5] and with Plasmodium falciparum [6] was inactive. The result in the experiment on Plasmodium falciparum [7], in the experiment with Plasmodium falciparum [8] and in the experiment on Plasmodium falciparum [9] was inactive. The Activity with Plasmodium falciparum K1 came out at 49.3%.
Consider `Ic1ccccc1CNCC(c1ccccc1)c1ccccc1`, for which the outcome in the experiment with Plasmodium falciparum [1], in the experiment on Plasmodium falciparum [2], in the experiment on Plasmodium falciparum [3], in the experiment on Plasmodium falciparum [4], in the experiment on Plasmodium falciparum [5] and in the experiment on Plasmodium falciparum [6] was inactive. Further, the result in the experiment with Plasmodium falciparum [7], with Plasmodium falciparum [8] and in the experiment on Plasmodium falciparum [9] was inactive. Further, the Activity in the experiment on Plasmodium falciparum K1 is 50.9%.
In the case of `NC(=O)C(CCN1CCCCC1)(c1ccccc1)c1ccccc1`, the outcome in the experiment on Plasmodium falciparum [1], in the experiment with Plasmodium falciparum [2], in the experiment on Plasmodium falciparum [3], with Plasmodium falciparum [4], in the experiment on Plasmodium falciparum [5] and in the experiment with Plasmodium falciparum [6] was inactive. The outcome in the experiment with Plasmodium falciparum [7], in the experiment on Plasmodium falciparum [8] and with Plasmodium falciparum [9] was inactive. In the experiment on Plasmodium falciparum K1, the Activity is 63.2%.
`N#CC(CCN1CCC(O)(c2ccc(Cl)cc2)CC1)(c1ccccc1)c1ccccc1`: the outcome with Plasmodium falciparum [1], in the experiment with Plasmodium falciparum [2], in the experiment with Plasmodium falciparum [3], in the experiment with Plasmodium falciparum [4], in the experiment with Plasmodium falciparum [5] and with Plasmodium falciparum [6] was inactive. In addition, the result in the experiment with Plasmodium falciparum [7], with Plasmodium falciparum [8] and in the experiment with Plasmodium falciparum [9] was inactive. The Activity in the experiment with Plasmodium falciparum K1 stood at 25.9%.
As for `c1ccc(CNC2C3CCN(CC3)C2Cc2ccccc2)cc1` (mixture of isomers), the outcome in the experiment on Plasmodium falciparum [1], with Plasmodium falciparum [2], with Plasmodium falciparum [3], in the experiment with Plasmodium falciparum [4], with Plasmodium falciparum [5] and with Plasmodium falciparum [6] was inactive. For the same molecule, the result with Plasmodium falciparum [7], in the experiment with Plasmodium falciparum [8] and with Plasmodium falciparum [9] was inactive. The Activity with Plasmodium falciparum K1 is 74.4%.
